Screening results as filed in PubChem.
E coli WT exp: growth inhibitors of wild-type E. coli, primary screen, strain BW25113, expanded library, OD600; OD600 absorbance; growth inhibition, % at 100 µM; hit rate 0.15% among 98,000; AID 710, 2007;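 active = growth inhibition above about 50% at one test dose, limit read from the data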;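 note: growth measured after 20 h incubation at 37 °C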
PostGolgi ctrl: growth inhibition of yeast control strain, primary screen, counter-screen for post-Golgi transport modulator project; efflux-deficient yeast background strain, growth absorbance A615, 16 h; inhibition, % at 10 µM; AID 738, 2007; hit rate 5% among 98,000
PostGolgi yeast: phenotypic screen on post-Golgi transport, primary screen; post-Golgi transport phenotypic cell assay; inhibition, % at 10 µM; hit rate 0.9% among 98,000; AID 739, 2007;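 note: yeast cells grown in 1536-well plates; yeast grown about 18 h at 30C before absorbance read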
Ecoli tolC: growth inhibitors of E. coli tolC mutant, primary screen, strain BW25113 ΔtolC::kan, 384-well; OD615; growth inhibition, % at 10 µM (by protocol); hit rate 2.2% among 65,000; AID 573, 2007;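 active = growth inhibition at or above a cutoff equal to the mean over every tested compound plus 3 SD, cut at about 60% in these data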;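 note: growth measured after 20 h incubation at 37 °C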
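Test system: E. coli BW25113 ΔtolC::kan bacteria | Medium: Kanamycin-containing LB broth (50 µg/mL) | Dosing: One dose of 10 µM final | Times: 20 h incubation with compound, 37 °C | Detection: Optical density read at 615 nm | Read-out basis: Percent growth inhibition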
HePTP inh: inhibitors of human HePTP phosphatase, primary screen, biochemical, absorbance, leukemia target | recombinant HePTP phosphatase activity, OD absorbance | inhibition, % at 20 µM | hit rate 0.64% among 110,000 | AID 521, 2006; in the data active = inhibition above about 50%
PLAP activator: PLAP enzyme activators, biochemical, luminescence, HTS | Alkaline phosphatase, placental type (Homo sapiens), P05187 | hit rate 1.2% among 96,000 | activation fold at 20 µM | purified PLAP enzyme, luminescent substrate read-out; stronger effect = higher value | AID 696, 2007; in the data active = activation fold above about 2
Target sequence (P05187 whole entry, looked up): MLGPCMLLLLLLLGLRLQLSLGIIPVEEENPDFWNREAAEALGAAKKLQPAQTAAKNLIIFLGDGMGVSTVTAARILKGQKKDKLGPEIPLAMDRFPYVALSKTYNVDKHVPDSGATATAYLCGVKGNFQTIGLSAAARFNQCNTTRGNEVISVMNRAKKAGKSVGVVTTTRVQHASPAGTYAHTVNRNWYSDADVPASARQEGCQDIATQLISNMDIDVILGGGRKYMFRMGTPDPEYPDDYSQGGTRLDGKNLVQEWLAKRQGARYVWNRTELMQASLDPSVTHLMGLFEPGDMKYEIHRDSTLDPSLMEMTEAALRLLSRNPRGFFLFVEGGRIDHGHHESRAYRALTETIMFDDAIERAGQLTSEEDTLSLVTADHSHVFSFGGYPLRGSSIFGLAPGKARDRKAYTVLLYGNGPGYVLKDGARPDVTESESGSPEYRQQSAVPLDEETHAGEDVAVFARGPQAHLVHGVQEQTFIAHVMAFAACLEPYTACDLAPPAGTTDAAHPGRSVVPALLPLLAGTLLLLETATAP
Numbers stand for hits; n = inactive; x = no result given. An excerpt weighted towards active compounds, which were near 5.4% of everything screened. Cut-off read from the data, not from the text of the source, unless noted: active = inhibition above about 30%; inactive = the rest.

SMILES	E coli WT exp	PostGolgi ctrl	PostGolgi yeast	Ecoli tolC	HePTP inh	PLAP activator
Cc1ccc(S(=O)(=O)N(CC(=O)N2CCC(C)CC2)Cc2ccccc2F)cc1	n	37	n	x	x	n
Brc1ccc(CSc2nnc(-c3cnccn3)n2Cc2ccco2)cc1	n	38	n	64	n	n
Cc1ccc(S(=O)(=O)Nc2ccccc2C(=O)Nc2ccccc2)cc1	x	x	x	x	n	x
COc1ccc(C2C(C#N)=C3NC(=O)c4c(sc5c4CCCCC5)N3C3=C2C(=O)CC(C)(C)C3)cc1 (stereo not drawn)	n	36	n	x	x	n
O=c1ccn(-c2cccc(C(F)(F)F)c2)nc1-c1ccn(-c2cccc(Cl)c2)n1	n	50	n	x	x	n
Cc1cc(C)n(-c2nc(NC(C)(C)C)nc(NC(C)(C)C)n2)n1	n	41	n	n	n	n
FC(F)(F)c1cnc2c(c1)Nc1ccccc1S2	n	n	33.1	n	n	n
Cc1cccc2sc(NC(=O)CN(C)S(=O)(=O)c3ccc(Br)s3)nc12	n	70	n	92	n	n
COC(=O)c1cc2c(=O)n3ccccc3nc2n(C)c1=N	x	x	x	n	n	n
COC(=O)c1sc(NC(=O)CCc2ccccc2)c(C(=O)OC)c1C	x	x	x	x	104	x
O=C(NCc1ccc2c(c1)OCO2)c1ccc(COc2cccc(Cl)c2)o1	n	60	n	79	n	n
O=C(O)CSc1nnc(-c2ccccc2)o1	n	n	n	n	n	n
Cc1ccc(-c2nnn(CC(=O)N(CC(=O)NCc3ccccc3)c3cccc(C)c3C)n2)o1	n	n	n	n	n	n
CC1=C(C#N)c2nc(N)c(C#N)c(C)c2/C1=C/c1ccc(-c2ccc([N+](=O)[O-])cc2)o1	x	x	x	x	n	x
Cc1ccc(C)c(NC(=O)c2ccccc2O)c1	n	n	n	80	n	n
CN(C)Cc1nc2c(c(=O)[nH]1)C1(CCCCC1)Cc1ccccc1-2	n	n	n	62	n	n
Cc1nc2sc(C(c3cccc(F)c3)N3CCC(C)CC3)c(O)n2n1 (stereo not drawn)	n	31	n	n	n	n
Cc1cc(NC(=O)Cc2c(F)cccc2Cl)no1	n	n	n	n	n	n
O=C(O)CCN1C(=O)/C(=C\C(Cl)=C/c2ccc([N+](=O)[O-])cc2)SC1=S	x	x	x	x	102	x
O=C(NCCc1ccccc1)c1cnn2c(C(F)F)cc(C3CC3)nc12	n	39	n	n	n	n
CSCCC(NC(=O)c1ccc(C)o1)C(=O)O (stereo not drawn)	n	n	n	n	n	n
O=C(NC(Cc1ccccc1)C(=O)O)c1ccc(S(=O)(=O)N2CCCCC2)cc1 (stereo not drawn)	n	n	n	x	x	n
CCCn1c(N)c(C(=O)CSc2nnnn2-c2ccc(O)cc2)c(=O)n(C)c1=O	n	n	n	x	x	n
Cc1c(C#N)c(N)c(C(=O)c2ccc(Br)cc2)n1-c1ccc(Br)cc1	x	x	x	x	n	x
Cc1nc(SCC(=O)N2CCN(c3ccccc3)CC2)c2oc3ccccc3c2n1	n	35	n	n	n	n
SMILES	E coli WT exp	PostGolgi ctrl	PostGolgi yeast	Ecoli tolC	HePTP inh	PLAP activator
COc1ccc(Nc2cc(=O)n(C3CCCCC3)c(=O)[nH]2)c(OC)c1	n	n	n	n	n	n
N/C(=N\OC(=O)CCC1CCCCC1)c1cccnc1	n	32.6	n	x	x	n
Cc1ccc(S(=O)(=O)N(CC(=O)O)Cc2ccccc2F)cc1	n	n	n	n	n	n
Cc1ccc(SCCNS(=O)(=O)c2ccc3c(c2)OCCO3)cc1	n	46	n	74	n	x
CC(Oc1ccccc1)C(=O)Nc1nc2c(s1)C(=O)CC(C)(C)C2 (stereo not drawn)	n	n	n	x	x	n
Cc1ccc(N2C(=O)c3n[nH]c(C)c3C2c2cccnc2)cc1 (stereo not drawn)	n	n	n	x	n	2.1
COc1ccc(C)cc1NC(=O)CN1CCN(C/C=C/c2ccccc2)CC1	n	n	n	x	x	2.3
CCC(=O)Nc1ccc(N2CCN(Cc3ccccc3)CC2)cc1	n	n	n	n	n	n
Nc1ncnc2nc(Sc3ccc(Cl)cc3)[nH]c12	n	n	n	n	n	n
Cc1occc1C(=O)NNC(=O)Cc1ccccc1	n	n	n	x	x	n
COc1ccc(C(=O)NC(C)c2nnc(SCc3ccc(Cl)c(Cl)c3)n2C)cc1 (stereo not drawn)	n	n	33	x	x	n
COc1ccccc1CNn1c(-c2cccc(C)c2)nc2ccccc2c1=O	n	n	n	x	x	n
COc1ccc(S(=O)(=O)Cc2ccc(C(=O)N3CCN(c4ccc(Cl)cc4)CC3)o2)cc1	n	37	n	n	n	n
CC(Nc1nc(-c2ccccc2O)nc2ccccc12)c1ccccc1 (stereo not drawn)	x	x	x	x	n	x
O=[N+]([O-])c1ccccc1N/N=C/c1c[nH]c2ccccc12	n	n	n	x	x	n
Cn1c(=O)c2c(nc(SCC(=O)OCc3ccccc3)n2C)n(C)c1=O	n	34	n	n	n	n
OC(COc1ccc(Cl)c2ccccc12)CN1CCN(c2ccccn2)CC1 (stereo not drawn)	n	34	n	100	n	n
Cc1ccc(N(CC(=O)Nc2ccc3c(c2)OCCO3)S(=O)(=O)c2c(C)noc2C)cc1	n	n	n	65	n	n
Cc1cccc(OCC(=O)NC(C)C)c1	x	x	x	x	n	x
c1csc(CNCCCN2CCOCC2)c1	n	31.2	n	x	x	n
O=C(N/N=C/c1ccc2c(c1)OCO2)c1sc2cc(Cl)ccc2c1Cl	x	x	x	x	58	x
O=C(c1cnccn1)N1CCN(S(=O)(=O)c2ccc3ccccc3c2)CC1	n	n	n	x	x	n
CC(Sc1nnc(Cc2cccs2)n1C1CCCCC1)C(=O)N1CCc2ccccc21 (stereo not drawn)	n	34	n	x	x	n
Cc1ccc(-c2nc(N)sc2-c2ccc([N+](=O)[O-])cc2)cc1	x	x	x	x	n	x
O=c1c2c(nc3n1CCCCC3)-c1ccccc1CC21CCCC1	n	46	n	91	n	n
SMILES	E coli WT exp	PostGolgi ctrl	PostGolgi yeast	Ecoli tolC	HePTP inh	PLAP activator
Cc1cc(N2CCN(c3ccccc3)CC2)nc(-c2ccccc2O)n1	n	77	82	x	n	n
COc1ccc2c(Cl)c(C(=O)N/N=C/c3ccc4c(c3)OCO4)sc2c1	n	n	n	x	x	n
CCOc1cccc(=[O+]CC)c2c(C)oc(C)c12	x	x	x	x	102	x
COc1ccc(S(=O)(=O)Cc2ccc(C(=O)N3CCN(c4cccc(C)c4)C(C)C3)o2)cc1 (stereo not drawn)	n	47	n	n	n	n
CC1CC(C)CN(C(=O)CSCC(=O)Nc2nc(-c3cccs3)cs2)C1 (stereo not drawn)	n	72	n	n	n	n
O=C(CN1CCCC1)N1CCCc2c1c(=O)oc1ccc(OCc3ccccc3)cc21	n	36	n	n	n	n
CC1=CC(C)(C)N(C(=O)CSc2nnc(N)s2)c2cc(C)c(C)cc21	n	n	n	x	x	n
O=C(Nc1nncs1)c1sc2ccccc2c1Cl	x	x	x	x	n	x
